Results on 32 compounds are retold here after ChEMBL document CHEMBL1140548, “Synthesis, antibacterial activity, and quantitative structure-activity relationships of new (Z)-2-(nitroimidazolylmethylene)-3(2H)-benzofuranone derivatives” (2007).

Common to all, as to type: functional
The subject of assay [1] is Staphylococcus aureus. The assay can be described thus: Antimicrobial activity against methicillin-resistant Staphylococcus aureus isolate. The method, boiled down: (§1)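 In vitro conventional agar-dilution assay against a panel of Gram-positive and Gram-negative bacteria. Read-out is the minimal inhibitory concentration (MIC), with amoxicillin as the reference drug.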

Assay [2] deals with Bacillus subtilis. The assay can be described thus: Antimicrobial activity against Bacillus subtilis ATCC 6633. Put shortly:
(§2)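 Agar-dilution assay run in vitro on a panel of Gram-positive and Gram-negative bacteria, with amoxicillin as the reference drug. The MIC was taken as the minimal inhibitory concentration.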

For assay [3], the system named is Staphylococcus aureus. The assay can be described thus: Antimicrobial activity against Staphylococcus aureus ATCC 6538p. Put shortly:
as §2

In assay [4] the test system is Staphylococcus epidermidis. The assay can be described thus: Antimicrobial activity against Staphylococcus epidermidis ATCC 12228. The method, boiled down:
as §2

The subject of assay [5] is Klebsiella pneumoniae. Description: Antimicrobial activity against Klebsiella pneumoniae ATCC 10031. Put shortly: as §2
For assay [6], the system named is Staphylococcus aureus. Description: Antimicrobial activity against Staphylococcus aureus ATCC 6538p in presence of 0.1% butylated hydroxytoluene. The method, boiled down:
as §1

The subject of assay [7] is Staphylococcus aureus. The assay can be described thus: Antimicrobial activity against methicillin-resistant Staphylococcus aureus isolate in presence of 0.1% butylated hydroxytoluene. Put shortly:
as §1

Assay [8] concerns Klebsiella pneumoniae. The assay can be described thus: Antimicrobial activity against Klebsiella pneumoniae ATCC 10031 in presence of 0.1% butylated hydroxytoluene.
For assay [9], the system named is Bacillus subtilis. Description: Antimicrobial activity against Bacillus subtilis ATCC 6633 in presence of 0.1% butylated hydroxytoluene.
Assay [10] deals with Staphylococcus epidermidis. Description: Antimicrobial activity against Staphylococcus epidermidis ATCC 12228 in presence of 0.1% butylated hydroxytoluene.

Structures are written as SMILES. Converted amounts (≈) assume the structure as drawn.

One may read the MIC as the smallest concentration in the dilution series that meets the test's criterion for growth inhibition. Take `Cc1cccc2c1O/C(=C\c1c([N+](=O)[O-])ncn1C)C2=O`: the MIC in [1], in assay [2], in assay [3], in assay [4] and in assay [5] was over 100 µg/mL in each case.

Regarding `COc1cccc2c1O/C(=C\c1ncc([N+](=O)[O-])n1C)C2=O`, the MIC in [1], in [2], in assay [3], in [4] and in [5] was 0.78 µg/mL (≈ 2.59 µM) in each case.

For the compound `Cc1cccc2c1O/C(=C\c1ncc([N+](=O)[O-])n1C)C2=O`, the minimal inhibitory concentration (MIC) is 3.12 µg/mL (≈ 11 µM) in assay [1]; 1.56 µg/mL (≈ 5.47 µM) in [2]; 3.12 µg/mL (≈ 11 µM) in assay [3]; 1.56 µg/mL (≈ 5.47 µM) in [4]; 0.39 µg/mL (≈ 1.37 µM) in assay [5].

Consider `Cn1cnc([N+](=O)[O-])c1/C=C1\Oc2ccc(Br)cc2C1=O`, for which the MIC in assay [1], in assay [2], in assay [3], in assay [4] and in assay [5] was over 100 µg/mL throughout.

On to `Cn1cnc([N+](=O)[O-])c1/C=C1\Oc2c(Cl)cccc2C1=O`, for which the MIC in assay [1], in [2], in assay [3], in [4] and in assay [5] was over 100 µg/mL throughout.

Turning to `COc1ccc2c(c1)O/C(=C\c1c([N+](=O)[O-])ncn1C)C2=O`, the MIC in assay [1], in assay [2], in [3], in assay [4] and in assay [5] was over 100 µg/mL each time.

As for `CC1(C)S[C@@H]2[C@H](NC(=O)[C@H](N)c3ccc(O)cc3)C(=O)N2[C@H]1C(=O)O` [AMOXICILLIN], the minimal inhibitory concentration (MIC) in assay [1] was 12.5 µg/mL (≈ 34.2 µM); in assay [2], 12.5 µg/mL (≈ 34.2 µM); in [3], 0.195 µg/mL (≈ 0.534 µM); in assay [4] it was 0.195 µg/mL (≈ 0.534 µM); in assay [5], over 100 µg/mL.

As to `COc1ccc2c(c1OC)O/C(=C\c1ncc([N+](=O)[O-])n1C)C2=O`, the minimal inhibitory concentration (MIC) was 0.78 µg/mL (≈ 2.35 µM) in [1]; 0.39 µg/mL (≈ 1.18 µM) in assay [2]; 0.78 µg/mL (≈ 2.35 µM) in assay [3]; 0.39 µg/mL (≈ 1.18 µM) in assay [4]; 0.2 µg/mL (≈ 0.604 µM) in assay [5].

For the compound `Cn1c([N+](=O)[O-])cnc1C=C1C(=O)c2ccccc2C1=O`, the minimal inhibitory concentration (MIC) in assay [1] is 100 µg/mL (≈ 353 µM); in assay [2], 50 µg/mL (≈ 177 µM); in assay [3], 100 µg/mL (≈ 353 µM); in assay [4] it was 50 µg/mL (≈ 177 µM); in assay [5], over 100 µg/mL.

Turning to `Cn1cnc([N+](=O)[O-])c1/C=C1\Oc2ccccc2C1=O`, the MIC in assay [1], in assay [2], in assay [3], in [4] and in assay [5] was over 100 µg/mL in each case.

As for `COc1cccc2c1O/C(=C\c1c([N+](=O)[O-])ncn1C)C2=O`, the MIC in assay [1], in assay [2], in [3], in [4] and in assay [5] was over 100 µg/mL in each case.

Turning to `Cn1cnc([N+](=O)[O-])c1/C=C1\Oc2cc(Cl)ccc2C1=O`, the MIC in assay [1], in assay [2], in [3], in assay [4] and in assay [5] was over 100 µg/mL throughout.

`Cn1c([N+](=O)[O-])cnc1/C=C1\Oc2cc(O)cc(O)c2C1=O`: the MIC in [6] is over 100 µg/mL; in [7] it was over 100 µg/mL; in [8], over 100 µg/mL; in [9], 50 µg/mL; in assay [10] it was 50 µg/mL.

As for `Cn1c([N+](=O)[O-])cnc1/C=C1\Oc2ccc([N+](=O)[O-])cc2C1=O`, the MIC turned out to be 12.5 µg/mL (≈ 39.5 µM) in assay [1]; 12.5 µg/mL (≈ 39.5 µM) in [2]; 12.5 µg/mL (≈ 39.5 µM) in [3]; 6.25 µg/mL (≈ 19.8 µM) in assay [4]; 6.25 µg/mL (≈ 19.8 µM) in assay [5].

For the compound `COc1ccc2c(c1)C(=O)/C(=C/c1ncc([N+](=O)[O-])n1C)O2`, the minimum inhibitory concentration (MIC) worked out at 3.12 µg/mL (≈ 10.4 µM) in assay [1]; 0.78 µg/mL (≈ 2.59 µM) in assay [2]; 3.12 µg/mL (≈ 10.4 µM) in [3]; 3.12 µg/mL (≈ 10.4 µM) in assay [4]; 0.39 µg/mL (≈ 1.29 µM) in assay [5].

On to `Cn1c([N+](=O)[O-])cnc1/C=C1\Oc2cc(O)ccc2C1=O`, for which the MIC was 12.5 µg/mL in [6]; 12.5 µg/mL in assay [7]; 3.12 µg/mL in [8]; 6.25 µg/mL in [9]; 6.25 µg/mL in assay [10].

Regarding `Cn1c([N+](=O)[O-])cnc1/C=C1\Oc2ccc(Cl)cc2C1=O`, the minimal inhibitory concentration (MIC) in assay [1] was 3.12 µg/mL (≈ 10.2 µM); in [2] it was 1.56 µg/mL (≈ 5.1 µM); in assay [3], 3.12 µg/mL (≈ 10.2 µM); in assay [4], 3.12 µg/mL (≈ 10.2 µM); in assay [5], 0.78 µg/mL (≈ 2.55 µM).

Turning to `Cn1c([N+](=O)[O-])cnc1/C=C1\Oc2c(Cl)cccc2C1=O`, the MIC in [1] came to 3.12 µg/mL (≈ 10.2 µM); in assay [2], 3.12 µg/mL (≈ 10.2 µM); in assay [3], 3.12 µg/mL (≈ 10.2 µM); in assay [4], 3.12 µg/mL (≈ 10.2 µM); in assay [5], 1.56 µg/mL (≈ 5.1 µM).

For the compound `COc1ccc2c(c1)C(=O)/C(=C/c1c([N+](=O)[O-])ncn1C)O2`, the minimum inhibitory concentration (MIC) in [1] was over 100 µg/mL; in assay [2], over 100 µg/mL; in assay [3], over 100 µg/mL; in [4], over 100 µg/mL; in assay [5], 6.25 µg/mL (≈ 20.7 µM).

For the compound `COc1ccc2c(c1)O/C(=C\c1ncc([N+](=O)[O-])n1C)C2=O`, the MIC in [1] came out at 1.56 µg/mL (≈ 5.18 µM); in [2] it was 0.78 µg/mL (≈ 2.59 µM); in assay [3], 1.56 µg/mL (≈ 5.18 µM); in assay [4], 1.56 µg/mL (≈ 5.18 µM); in [5], 0.39 µg/mL (≈ 1.29 µM).

For the compound `Cc1ccc2c(c1)C(=O)/C(=C/c1c([N+](=O)[O-])ncn1C)O2`, the MIC in assay [1], in [2], in [3], in [4] and in [5] was over 100 µg/mL throughout.

As to `Cn1c([N+](=O)[O-])cnc1/C=C1\Oc2ccc(Br)cc2C1=O`, the MIC in assay [1] is over 100 µg/mL; in assay [2] it was over 100 µg/mL; in [3], over 100 µg/mL; in [4] it was over 100 µg/mL; in assay [5] it was 3.12 µg/mL (≈ 8.93 µM).

Take `Cn1c([N+](=O)[O-])cnc1/C=C1\Oc2ccccc2C1=O`: the MIC in [1] worked out at 6.25 µg/mL (≈ 23 µM); in assay [2], 0.78 µg/mL (≈ 2.88 µM); in assay [3], 3.12 µg/mL (≈ 11.5 µM); in [4], 3.12 µg/mL (≈ 11.5 µM); in assay [5], 0.39 µg/mL (≈ 1.44 µM).

`Cc1ccc2c(c1)C(=O)/C(=C/c1ncc([N+](=O)[O-])n1C)O2`: the minimum inhibitory concentration (MIC) stood at 3.12 µg/mL (≈ 11 µM) in assay [1]; 1.56 µg/mL (≈ 5.47 µM) in [2]; 3.12 µg/mL (≈ 11 µM) in assay [3]; 3.12 µg/mL (≈ 11 µM) in [4]; 0.39 µg/mL (≈ 1.37 µM) in [5].

On to `Cc1ccc2c(c1)O/C(=C\c1ncc([N+](=O)[O-])n1C)C2=O`, for which the minimum inhibitory concentration (MIC) in [1] came to 1.56 µg/mL (≈ 5.47 µM); in assay [2] it was 0.78 µg/mL (≈ 2.73 µM); in assay [3] it was 3.12 µg/mL (≈ 11 µM); in assay [4] it was 1.56 µg/mL (≈ 5.47 µM); in [5], 0.39 µg/mL (≈ 1.37 µM).

For `Cn1cnc([N+](=O)[O-])c1/C=C1\Oc2ccc([N+](=O)[O-])cc2C1=O`, the minimal inhibitory concentration (MIC) in assay [1], in assay [2], in assay [3], in assay [4] and in assay [5] was over 100 µg/mL in each case.

For `Cn1c([N+](=O)[O-])cnc1/C=C1\Oc2ccc(I)cc2C1=O`, the minimum inhibitory concentration (MIC) in assay [1] is over 100 µg/mL; in assay [2], over 100 µg/mL; in assay [3], over 100 µg/mL; in [4], over 100 µg/mL; in [5], 50 µg/mL (≈ 126 µM).

With `Cn1c([N+](=O)[O-])cnc1/C=C1\Cc2ccccc2C1=O`, the MIC in assay [1] is over 100 µg/mL; in assay [2], over 100 µg/mL; in [3], over 100 µg/mL; in assay [4] it was over 100 µg/mL; in assay [5], 0.2 µg/mL (≈ 0.743 µM).

As for `Cn1cnc([N+](=O)[O-])c1/C=C1\Oc2ccc(I)cc2C1=O`, the MIC in assay [1], in [2], in [3], in assay [4] and in assay [5] was over 100 µg/mL each time.

Take `Cn1cnc([N+](=O)[O-])c1/C=C1\Oc2ccc(Cl)cc2C1=O`: the minimum inhibitory concentration (MIC) in assay [1], in [2], in [3], in assay [4] and in [5] was over 100 µg/mL throughout.

In the case of `Cc1ccc2c(c1)O/C(=C\c1c([N+](=O)[O-])ncn1C)C2=O`, the MIC in assay [1], in [2], in [3], in assay [4] and in assay [5] was over 100 µg/mL each time.

Consider `Cn1c([N+](=O)[O-])cnc1/C=C1\Oc2cc(Cl)ccc2C1=O`, for which the MIC in assay [1] is over 100 µg/mL; in [2], 1.56 µg/mL (≈ 5.1 µM); in assay [3], over 100 µg/mL; in assay [4], over 100 µg/mL; in [5], 0.78 µg/mL (≈ 2.55 µM).
